≈ marks a conversion by molar mass, not a printed value.
Key:
Blood = assay: Inhibition of TNF-alpha-stimulated IL8 production in human whole blood incubated for 1 hr before TNFalpha challenge measured after 16 to 18 hrs; format: functional, tissue-based
Summary of the method: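 Human whole blood diluted to 50% and stimulated with TNFα, with IL-8 secretion as read-out. IC50 is the mean of at least three independent dose–response curves, or of two where flagged.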

[1] = biological target: Mitogen-activated protein kinase 14 (Homo sapiens, UniProt Q16539); assay: Inhibition of human recombinant p38alpha assessed as phosphorylation of ATF2 by scintillation proximity assay
Sequence of Mitogen-activated protein kinase 14 (Q16539 whole entry): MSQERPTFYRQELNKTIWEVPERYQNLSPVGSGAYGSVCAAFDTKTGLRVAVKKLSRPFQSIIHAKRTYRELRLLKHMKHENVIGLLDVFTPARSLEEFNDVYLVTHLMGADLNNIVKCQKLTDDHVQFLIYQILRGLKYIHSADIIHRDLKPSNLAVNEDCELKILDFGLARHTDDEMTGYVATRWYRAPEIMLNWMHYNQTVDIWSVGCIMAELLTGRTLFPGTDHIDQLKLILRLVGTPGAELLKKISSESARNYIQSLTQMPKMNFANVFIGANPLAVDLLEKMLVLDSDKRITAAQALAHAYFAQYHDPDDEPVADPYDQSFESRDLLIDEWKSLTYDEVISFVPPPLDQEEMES

[2] = Volume of distribution at steady state in Sprague-Dawley rat at 2 mg/kg, iv; format: ADME, organism-based; parameters: dose 2 mg/kg, route intravenous; conditions: in vivo, read-out: Vdss
Summary of the method: (§1)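 Male Sprague–Dawley rats given 2.0 mg/kg iv (in DMSO) or 2.0 mg/kg po. Values are the mean of three rats. Reported parameters are CL, Vdss, t1/2, AUC(0-inf) and oral F.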

[3] = Clearance in Sprague-Dawley rat at 2 mg/kg, iv; format: ADME, organism-based; parameters: dose 2 mg/kg, route intravenous; conditions: in vivo; summary of the method: as §1
THP-1 = assay: Inhibition of LPS-induced TNFalpha release in human THP1 cells after 3 hrs; format: functional, cell-based; conditions: THP-1, 3 h
Summary of the method: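 THP1 cell line challenged with LPS, with TNFα secretion as read-out. IC50 is the mean of at least three independent dose–response curves, or of two where flagged.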

[4] = Oral bioavailability in Sprague-Dawley rat at 2 mg/kg; format: ADME, organism-based; conditions: in vivo; summary of the method: as §1
[5] = Half life in Sprague-Dawley rat at 2 mg/kg, iv; format: ADME, organism-based; parameters: dose 2 mg/kg, route intravenous; conditions: in vivo; summary of the method: as §1
[6] = AUC (0 to infinity) in Sprague-Dawley rat at 2 mg/kg, po; format: ADME, organism-based; parameters: time infinity, dose 2 mg/kg, route oral; conditions: plasma; summary of the method: as §1
[7] = Solubility in 0.01N HCl; format: physicochemical
[8] = Solubility in simulated intestinal fluid; format: physicochemical
[9] = Solubility in phosphate buffered saline; format: physicochemical
[10] = Protein binding in rat plasma by ultrafiltration method; conditions: read-out: PPB (converted)
Rattus norvegicus [11] = species on record: Rattus norvegicus; assay: Plasma concentration in Lewis rat at ED50; format: ADME, organism-based; conditions: in vivo
Rattus norvegicus [12] = assay: Inhibition of LPS-induced TNFalpha production in po dosed Lewis rat administered 60 mins prior to LPS challenge measured after 90 mins by ELISA
Cytochrome P450 2C19 = Cytochrome P450 2C19 (Homo sapiens, UniProt P33261); assay: Inhibition of CYP2C19; format: ADME
Sequence of Cytochrome P450 2C19 (P33261 whole entry): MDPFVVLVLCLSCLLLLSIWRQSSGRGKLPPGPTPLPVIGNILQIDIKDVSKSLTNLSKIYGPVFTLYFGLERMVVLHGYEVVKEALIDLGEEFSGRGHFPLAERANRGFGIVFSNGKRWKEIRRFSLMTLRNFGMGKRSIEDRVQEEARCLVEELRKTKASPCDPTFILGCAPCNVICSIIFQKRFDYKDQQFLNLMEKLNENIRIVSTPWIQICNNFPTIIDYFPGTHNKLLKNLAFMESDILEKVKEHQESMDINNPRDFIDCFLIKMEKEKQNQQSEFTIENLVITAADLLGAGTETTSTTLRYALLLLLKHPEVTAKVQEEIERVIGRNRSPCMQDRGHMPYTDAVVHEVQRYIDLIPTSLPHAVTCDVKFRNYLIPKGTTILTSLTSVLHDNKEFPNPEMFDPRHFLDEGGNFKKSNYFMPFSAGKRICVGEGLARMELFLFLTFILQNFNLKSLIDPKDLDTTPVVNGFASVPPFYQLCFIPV

Rattus norvegicus [13] = assay: Inhibition of LPS-induced TNFalpha production in Lewis rat at 0.3 mg/kg, po administered 60 mins prior to LPS challenge measured after 90 mins by ELISA
[14] = Ratio of drug level in brain to plasma in Lewis rat; format: ADME; conditions: read-out: BPR
Cytochrome P450 2D6 = Cytochrome P450 2D6 (Homo sapiens, UniProt P10635); assay: Inhibition of CYP2D6; format: ADME
Sequence of Cytochrome P450 2D6 (P10635 whole entry): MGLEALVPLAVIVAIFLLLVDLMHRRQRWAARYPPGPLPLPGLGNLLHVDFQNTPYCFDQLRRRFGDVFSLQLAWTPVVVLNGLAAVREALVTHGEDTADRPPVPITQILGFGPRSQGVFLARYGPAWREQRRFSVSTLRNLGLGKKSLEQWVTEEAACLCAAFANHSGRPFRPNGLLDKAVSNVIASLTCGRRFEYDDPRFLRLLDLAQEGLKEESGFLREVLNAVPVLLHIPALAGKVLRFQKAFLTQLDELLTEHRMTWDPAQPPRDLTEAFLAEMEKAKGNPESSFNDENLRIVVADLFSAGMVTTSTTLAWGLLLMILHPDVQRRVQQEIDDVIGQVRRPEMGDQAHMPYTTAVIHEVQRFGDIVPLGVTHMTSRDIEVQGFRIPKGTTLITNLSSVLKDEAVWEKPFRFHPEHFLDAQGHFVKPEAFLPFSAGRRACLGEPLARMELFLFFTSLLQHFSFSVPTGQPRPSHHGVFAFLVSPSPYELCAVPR

Cytochrome P450 2C9 = Cytochrome P450 2C9 (Homo sapiens, UniProt P11712); assay: Inhibition of CYP2C9; format: ADME
Sequence of Cytochrome P450 2C9 (P11712 whole entry): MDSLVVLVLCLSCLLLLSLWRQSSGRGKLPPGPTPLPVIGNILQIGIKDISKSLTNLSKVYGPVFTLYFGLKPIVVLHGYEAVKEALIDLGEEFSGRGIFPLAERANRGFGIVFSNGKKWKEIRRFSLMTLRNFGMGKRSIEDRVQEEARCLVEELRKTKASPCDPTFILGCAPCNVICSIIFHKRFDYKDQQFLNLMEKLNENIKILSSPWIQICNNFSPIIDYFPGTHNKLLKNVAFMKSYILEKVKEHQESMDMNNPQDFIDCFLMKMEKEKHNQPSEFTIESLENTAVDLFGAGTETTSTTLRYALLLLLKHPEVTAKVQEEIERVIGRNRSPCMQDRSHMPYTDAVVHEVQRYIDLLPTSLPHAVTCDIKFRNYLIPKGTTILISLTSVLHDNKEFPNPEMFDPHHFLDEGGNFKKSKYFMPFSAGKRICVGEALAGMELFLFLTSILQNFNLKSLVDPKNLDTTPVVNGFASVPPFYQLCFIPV

Rattus norvegicus [15] = assay: Inhibition of LPS-induced TNFalpha production in Lewis rat at 0.1 mg/kg, po administered 60 mins prior to LPS challenge measured after 90 mins by ELISA
[16] = biological target: RAF proto-oncogene serine/threonine-protein kinase (Homo sapiens) (UniProt P04049); assay: Inhibition of c-Raf at 1.5 uM; values are per cent of control
Sequence of RAF proto-oncogene serine/threonine-protein kinase (Homo sapiens) (P04049 whole entry): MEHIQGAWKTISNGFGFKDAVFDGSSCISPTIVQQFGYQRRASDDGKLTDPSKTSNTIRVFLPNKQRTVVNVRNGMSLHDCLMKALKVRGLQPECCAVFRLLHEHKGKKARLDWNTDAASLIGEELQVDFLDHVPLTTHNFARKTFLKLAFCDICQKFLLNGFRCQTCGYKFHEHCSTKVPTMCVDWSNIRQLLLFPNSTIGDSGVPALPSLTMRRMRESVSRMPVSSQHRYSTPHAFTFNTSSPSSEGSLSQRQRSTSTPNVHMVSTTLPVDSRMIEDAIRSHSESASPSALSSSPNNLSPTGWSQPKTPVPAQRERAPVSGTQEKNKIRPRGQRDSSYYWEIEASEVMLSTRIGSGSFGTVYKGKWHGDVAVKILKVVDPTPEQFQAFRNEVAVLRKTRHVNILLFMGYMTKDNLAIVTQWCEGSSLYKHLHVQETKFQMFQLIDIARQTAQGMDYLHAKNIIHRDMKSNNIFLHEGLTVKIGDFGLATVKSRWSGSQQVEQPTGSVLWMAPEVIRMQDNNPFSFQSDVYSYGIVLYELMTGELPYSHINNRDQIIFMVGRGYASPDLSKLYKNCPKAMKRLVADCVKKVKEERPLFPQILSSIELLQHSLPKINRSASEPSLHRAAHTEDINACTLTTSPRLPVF

Rattus norvegicus [17] = assay: Inhibition of LPS-induced TNFalpha production in Lewis rat at 0.01 mg/kg, po administered 60 mins prior to LPS challenge measured after 90 mins by ELISA
Rattus norvegicus [18] = assay: Inhibition of LPS-induced TNFalpha production in Lewis rat at 0.03 mg/kg, po administered 60 mins prior to LPS challenge measured after 90 mins by ELISA

Compound	IC50 (Blood)	IC50 [1]	Vd [2]	clearance [3]	IC50 (THP-1)	bioavailability [4]	half-life [5]	AUC(0-inf) [6]	further results
Cc1ccc(C(=O)NC2CC2)cc1Nc1cc(=O)n(C)c2c1cnn2-c1c(F)cccc1F	1.3 nM	1.9 nM	1.2 L/kg	14.7 mL/min/kg	0.87 nM	12%	2.8 h	273 ng·h/mL	–
Cc1ccc(C(=O)NC2CC2)cc1Oc1cc(=O)n(C)c2c1cnn2-c1cc(F)ccc1F	16 nM	6.1 nM	–	–	5 nM	–	–	–	–
Cn1c(=O)cc(Nc2cc(C(=O)NC3CC3)ccc2F)c2cnn(-c3ccc(F)cc3F)c21	19 nM	13 nM	–	–	6.7 nM	–	–	–	–
Cn1c(=O)cc(Nc2cc(C(=O)NC3CC3)ccc2Cl)c2cnn(-c3cc(F)ccc3F)c21	1.9 nM	1.1 nM	1.2 L/kg	8.67 mL/min/kg	1.1 nM	56%	2.1 h	2160 ng·h/mL	solubility [7]: 28.6 µg/mL (≈ 60.9 µM); solubility [8]: 35.2 µg/mL (≈ 74.9 µM); solubility [9]: 24.9 µg/mL (≈ 53 µM)
CCn1c(=O)cc(Oc2cc(C(=O)NC3CC3)ccc2C)c2cnn(-c3ccc(F)cc3)c21	13 nM	4 nM	1.1 L/kg	4.5 mL/min/kg	1.8 nM	41%	3.2 h	1500 ng·h/mL	–
Cn1c(=O)cc(NC2CCOCC2)c2cnn(-c3cccc(F)c3)c21	> 2500 nM	> 1000 nM	–	–	> 2500 nM	–	–	–	–
Cc1ccncc1Nc1cc(=O)n(C)c2c1cnn2-c1cc(F)ccc1F	403 nM	444 nM	–	–	208 nM	–	–	–	–
Cc1ccc(C(=O)NC2CC2)cc1Nc1cc(=O)n(C)c2c1cnn2-c1ccc(F)cc1F	2.4 nM	–	–	–	1 nM	–	–	–	–
Cc1ccc(C(=O)NC(C)(C)C)cc1Nc1cc(=O)n(C)c2c1cnn2-c1ccc(F)cc1F	204 nM	269 nM	–	–	65 nM	–	–	–	–
Cn1c(=O)cc(Nc2cc(C(=O)NC3CC3)ccc2Cl)c2cnn(-c3c(F)cccc3F)c21	1.5 nM	1.1 nM	1.9 L/kg	21.7 mL/min/kg	0.62 nM	9%	3.4 h	139 ng·h/mL	–
CCn1c(=O)cc(Nc2cc(C(=O)NC3CC3)ccc2Cl)c2cnn(-c3ccc(F)cc3)c21	0.93 nM	1.2 nM	1.8 L/kg	6.83 mL/min/kg	1 nM	45%	3.7 h	2290 ng·h/mL	–
Cn1c(=O)cc(Nc2ccc(F)cc2F)c2cnn(-c3ccc(F)cc3F)c21	> 2500 nM	> 1000 nM	–	–	937 nM	–	–	–	–
CONC(=O)c1ccc(C)c(Nc2cc(=O)n(C)c3c2cnn3-c2ccc(F)cc2F)c1	1.4 nM	1.1 nM	1.7 L/kg	43.3 mL/min/kg	1.1 nM	15%	3.3 h	120 ng·h/mL	–
Cc1ccc(C(N)=O)cc1Nc1cc(=O)n(C)c2c1cnn2-c1ccc(F)cc1F	3.4 nM	2.6 nM	–	–	1.9 nM	–	–	–	–
Cc1ccc(C(N)=O)cc1Nc1cc(=O)n(C)c2c1cnn2-c1cc(F)ccc1F	7.1 nM	3.7 nM	–	–	7.5 nM	–	–	–	–
Cc1ccc(C(=O)NC2CC2)cc1Oc1cc(=O)n(C)c2c1cnn2-c1ccc(F)cc1F	16 nM	7.8 nM	–	–	3.5 nM	–	–	–	solubility [7]: 5.7 µg/mL (≈ 12.7 µM); solubility [8]: 12.2 µg/mL (≈ 27.1 µM); solubility [9]: 5.3 µg/mL (≈ 11.8 µM)
CCn1c(=O)cc(Nc2cc(C(=O)NC3CC3)ccc2Cl)c2cnn(-c3ccc(F)cc3F)c21	1.3 nM	1.1 nM	1.5 L/kg	7 mL/min/kg	0.67 nM	16%	3.4 h	776 ng·h/mL	–
Cn1c(=O)cc(Nc2ccc(F)cc2)c2cnn(-c3c(F)cccc3F)c21	> 833 nM	> 1000 nM	–	–	546 nM	–	–	–	–
Cc1ccc(C(=O)NC2CC2)cc1Oc1cc(=O)n(C)c2c1cnn2-c1cccc(F)c1	29 nM	8.5 nM	–	–	12 nM	–	–	–	–
Cc1ccc(C(=O)NC2CC2)cc1Nc1cc(=O)n(C)c2c1cnn2-c1cc(F)ccc1F	2.5 nM	2.9 nM	–	–	1 nM	–	–	–	–
Cn1c(=O)cc(Nc2cc(C(=O)NC3CC3)ccc2F)c2cnn(-c3c(F)cccc3F)c21	8.2 nM	1.9 nM	–	–	3.2 nM	–	–	–	–
Cn1c(=O)cc(Oc2cc(C(=O)NC3CC3)ccc2Cl)c2cnn(-c3cc(F)ccc3F)c21	79 nM	3.3 nM	–	–	14 nM	–	–	–	solubility [7]: 24.8 µg/mL (≈ 52.7 µM); solubility [8]: 49 µg/mL (≈ 104 µM); solubility [9]: 14.7 µg/mL (≈ 31.2 µM)
Cc1ccc(C(=O)NC2CC2)cc1Nc1cc(=O)n(C)c2c1cnn2-c1cccc(F)c1	1.7 nM	3.3 nM	–	–	1.3 nM	–	–	–	–
Cn1c(=O)cc(Nc2cc(C(=O)NC3CC3)ccc2Cl)c2cnn(-c3ccc(F)cc3F)c21	1.1 nM	–	1.2 L/kg	6.17 mL/min/kg	0.44 nM	81%	3.8 h	4610 ng·h/mL	fraction unbound [10]: 0.02; Cp (Rattus norvegicus [11]): 0.9 ng/mL; ED50 (Rattus norvegicus [12]): 0.05 mg/kg; IC50 (Cytochrome P450 2C19): 16000 nM; inhibition in vivo at 0.3 mg/kg (Rattus norvegicus [13]): 98.4%; Kp [14]: 0.06; IC50 (Cytochrome P450 2D6): 22700 nM; IC50 (Cytochrome P450 2C9): 8400 nM; inhibition in vivo at 0.1 mg/kg (Rattus norvegicus [15]): 83.9%; solubility [7]: 67.1 µg/mL (≈ 143 µM); solubility [8]: 81.7 µg/mL (≈ 174 µM); solubility [9]: 60.6 µg/mL (≈ 129 µM); residual activity [16]: 75%; inhibition in vivo at 0.01 mg/kg (Rattus norvegicus [17]): 21.6%; inhibition in vivo at 0.03 mg/kg (Rattus norvegicus [18]): 22.6%
CCn1c(=O)cc(Nc2cc(C(=O)NC3CC3)ccc2C)c2cnn(-c3ccc(F)cc3)c21	1.9 nM	4 nM	–	–	1.1 nM	–	–	–	–
Cc1ccc(C(=O)NC2CC2)cc1Oc1cc(=O)n(C)c2c1cnn2-c1c(F)cccc1F	2.6 nM	1.4 nM	1.3 L/kg	10.5 mL/min/kg	1 nM	7%	2.3 h	244 ng·h/mL	–
Cc1ccc(C(=O)O)cc1Nc1cc(=O)n(C)c2c1cnn2-c1ccc(F)cc1F	> 2500 nM	> 1000 nM	–	–	> 2500 nM	–	–	–	–

— ChEMBL document CHEMBL1153060, “Part 1: Structure-Activity Relationship (SAR) investigations of fused pyrazoles as potent, selective and orally available inhibitors of p38alpha mitogen-activated protein kinase” (Bioorg Med Chem Lett, 2009)
